Results reported in ChEMBL document CHEMBL3600321, “Synthesis and antifungal evaluation of head-to-head and head-to-tail bisamidine compounds” (Bioorg Med Chem, 2015).
Converted amounts (≈) assume the structure as drawn.

Legend:
HeLa = assay: Cytotoxicity against human HeLa cells assessed as cell viability after 72 hrs by MTS assay; assay type: cell-based
Candida albicans = assay: Antifungal activity against Candida albicans WTBF-50 by microbroth dilution method; assay type: functional
Method in brief: (§1)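 CLSI microbroth dilution in RPMI 1640 with L-glutamine. MIC values are geometric means of three independent assays.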

Candida parapsilosis = assay: Antifungal activity against Candida parapsilosis ATCC 90018 WTBF-88 by microbroth dilution method; assay type: functional; settings: Lodderomyces parapsilosis; method in brief: as §1
Cryptococcus neoformans = assay: Antifungal activity against Cryptococcus neoformans Cn18 (Serotype C) WTBF-106 by microbroth dilution method; assay type: functional
Method in brief: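 Microbroth dilution per the CLSI protocol, run in Sabouraud Dextrose Broth in place of RPMI. MIC values are geometric means of three independent assays.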

[1] = Metabolic stability in liver microsomes (unknown origin); assay type: ADME
Pichia kudriavzevii = assay: Antifungal activity against Candida krusei WTBF-51 by microbroth dilution method; assay type: functional
Nakaseomyces glabratus = assay: Antifungal activity against Candida glabrata ATCC 90030 WTBF-86 by microbroth dilution method; assay type: functional; method in brief: as §1

For `CC(=O)O.c1cc2cc(-c3ccc4nc(C5=NCCCN5)cn4c3)[nH]c2cc1C1=NCCCN1`, the CC50 (HeLa) was 91.9 µg/mL, the MIC (Candida albicans) was 1 µg/mL and the MIC (Candida parapsilosis) was 1 µg/mL. The MIC (Cryptococcus neoformans) was 6.25 µg/mL, the Stability [1] was “Stable” and the MIC (Pichia kudriavzevii) was 1.26 µg/mL. The MIC (Nakaseomyces glabratus) was 0.16 µg/mL.

Work on `CC(=O)O.c1cc2cc(-c3ccc(-c4ccc5nc(C6=NCCCN6)cn5c4)cc3)oc2cc1C1=NCCCN1` yielded a CC50 (HeLa) of 20.7 µg/mL, an MIC (Candida albicans) of 4 µg/mL and an MIC (Candida parapsilosis) of 0.79 µg/mL. The MIC (Cryptococcus neoformans) was 1 µg/mL, the Stability [1] was “Stable” and the MIC (Pichia kudriavzevii) was 8 µg/mL. The MIC (Nakaseomyces glabratus) was 1 µg/mL.

Work on `CC(=O)O.c1cc2cc(-c3cnc(-c4cc5ccc(C6=NCCCN6)cc5[nH]4)cn3)[nH]c2cc1C1=NCCCN1` yielded a CC50 (HeLa) of 42.7 µg/mL, an MIC (Candida albicans) of 0.5 µg/mL and an MIC (Candida parapsilosis) of 0.2 µg/mL. For the same molecule, the MIC (Cryptococcus neoformans) was 3.13 µg/mL, the Stability [1] was “Stable” and the MIC (Pichia kudriavzevii) was 0.5 µg/mL. It also gave an MIC (Nakaseomyces glabratus) of 0.06 µg/mL.

`CN1CCCN=C1c1ccc2cc(-c3ccc(-c4cc5ccc(C6=NCCCN6C)cc5[nH]4)cc3)[nH]c2c1` showed a CC50 (HeLa) of 4.7 µg/mL (≈ 9.39 µM), an MIC (Candida albicans) of 1.59 µg/mL (≈ 3.18 µM) and an MIC (Candida parapsilosis) of 1 µg/mL (≈ 2 µM). The MIC (Cryptococcus neoformans) was 1.97 µg/mL (≈ 3.93 µM), the Stability [1] was “Stable” and the MIC (Pichia kudriavzevii) was 4 µg/mL (≈ 7.99 µM). For the same molecule, the MIC (Nakaseomyces glabratus) was 1.26 µg/mL (≈ 2.52 µM).

In the case of `CC(=O)O.c1cc2cc(-c3ccc(-c4ccc5nc(C6=NCCCN6)cn5c4)cc3)[nH]c2cc1C1=NCCCN1`, the CC50 (HeLa) is reported as 34.6 µg/mL, the MIC (Candida albicans) is reported as 0.5 µg/mL and the MIC (Candida parapsilosis) is reported as 0.5 µg/mL. For the same molecule, the MIC (Cryptococcus neoformans) was 2 µg/mL, the Stability [1] was “Stable” and the MIC (Pichia kudriavzevii) was 0.5 µg/mL. The MIC (Nakaseomyces glabratus) was 0.13 µg/mL.

With `Brc1c(-c2ccc(-c3[nH]c4cc(C5=NCCCN5)ccc4c3Br)cc2)[nH]c2cc(C3=NCCCN3)ccc12.O=C(O)C(F)(F)F` the CC50 (HeLa) was 0.5 µg/mL, the MIC (Candida albicans) was 0.63 µg/mL and the MIC (Candida parapsilosis) was 0.5 µg/mL. For the same molecule, the MIC (Cryptococcus neoformans) was 0.78 µg/mL, the Stability [1] was “Stable” and the MIC (Pichia kudriavzevii) was 0.5 µg/mL. For the same molecule, the MIC (Nakaseomyces glabratus) was 0.5 µg/mL.

With `CC1(C)CN=C(c2ccc3cc(-c4ccc(-c5cc6ccc(C7=NCC(C)(C)CN7)cc6[nH]5)cc4)[nH]c3c2)NC1.O=C(O)C(F)(F)F` the CC50 (HeLa) was 8 µg/mL, the MIC (Candida albicans) was 4 µg/mL and the MIC (Candida parapsilosis) was 8 µg/mL. The MIC (Cryptococcus neoformans) was 3.13 µg/mL, the Stability [1] was “Stable” and the MIC (Pichia kudriavzevii) was 4 µg/mL. It also gave an MIC (Nakaseomyces glabratus) of 2 µg/mL.

For `CC(C)NC(=N)c1ccc2cc(-c3ccc(-c4cc5ccc(C(=N)NC(C)C)cc5[nH]4)cc3)[nH]c2c1.O=C(O)C(F)(F)F`, the CC50 (HeLa) was 3.5 µg/mL, the MIC (Candida albicans) was 0.5 µg/mL and the MIC (Candida parapsilosis) was 0.25 µg/mL. The MIC (Cryptococcus neoformans) was 1.56 µg/mL, the Stability [1] was “Stable” and the MIC (Pichia kudriavzevii) was 0.4 µg/mL. It also gave an MIC (Nakaseomyces glabratus) of 0.2 µg/mL.

`CC(=O)O.c1cc2cc(-c3ccc4cc(C5=NCCCN5)[nH]c4c3)sc2cc1C1=NCCCN1` gave a CC50 (HeLa) of 27.5 µg/mL, an MIC (Candida albicans) of 3.17 µg/mL and an MIC (Candida parapsilosis) of 2 µg/mL. For the same molecule, the MIC (Cryptococcus neoformans) was 4 µg/mL, the Stability [1] was “Stable” and the MIC (Pichia kudriavzevii) was 16 µg/mL. The MIC (Nakaseomyces glabratus) was 5.04 µg/mL.

Molecule `COCCNC(=N)c1ccc2cc(-c3ccc(-c4cc5ccc(C(=N)NCCOC)cc5[nH]4)cc3)[nH]c2c1.O=C(O)C(F)(F)F` has a CC50 (HeLa) of 3.5 µg/mL, an MIC (Candida albicans) of 0.79 µg/mL and an MIC (Candida parapsilosis) of 0.79 µg/mL. For the same molecule, the MIC (Cryptococcus neoformans) was 1.1 µg/mL, the Stability [1] was “Stable” and the MIC (Pichia kudriavzevii) was 1 µg/mL. It also gave an MIC (Nakaseomyces glabratus) of 0.5 µg/mL.

`CC(=O)O.c1cc2cc(-c3ccc(-c4ccn5cc(C6=NCCCN6)nc5c4)cc3)[nH]c2cc1C1=NCCCN1` showed a CC50 (HeLa) of 13.4 µg/mL, an MIC (Candida albicans) of 0.79 µg/mL and an MIC (Candida parapsilosis) of 0.31 µg/mL. For the same molecule, the MIC (Cryptococcus neoformans) was 0.5 µg/mL, the Stability [1] was “Stable” and the MIC (Pichia kudriavzevii) was 1 µg/mL. The MIC (Nakaseomyces glabratus) was 0.13 µg/mL.

`O=C(O)C(F)(F)F.c1cc2cc(-c3ccc(-c4nc5ccc(C6=NCCCN6)cc5[nH]4)cc3)[nH]c2cc1C1=NCCCN1` gave a CC50 (HeLa) of 14.1 µg/mL, an MIC (Candida albicans) of 0.4 µg/mL and an MIC (Candida parapsilosis) of 0.16 µg/mL. For the same molecule, the MIC (Cryptococcus neoformans) was 0.5 µg/mL, the Stability [1] was “Stable” and the MIC (Pichia kudriavzevii) was 1 µg/mL. It also gave an MIC (Nakaseomyces glabratus) of 0.13 µg/mL.

Work on `N=C(NC1CCC(O)CC1)c1ccc2cc(-c3ccc(-c4cc5ccc(C(=N)NC6CCC(O)CC6)cc5[nH]4)cc3)[nH]c2c1.O=C(O)C(F)(F)F` (stereo not drawn) yielded a CC50 (HeLa) of 29.8 µg/mL, an MIC (Candida albicans) of 2.52 µg/mL and an MIC (Candida parapsilosis) of 2 µg/mL. For the same molecule, the MIC (Cryptococcus neoformans) was 2.48 µg/mL, the Stability [1] was “Stable” and the MIC (Pichia kudriavzevii) was 4 µg/mL. It also gave an MIC (Nakaseomyces glabratus) of 4 µg/mL.

With `O=C(O)C(F)(F)F.OC1CN=C(c2ccc3cc(-c4ccc(-c5cc6ccc(C7=NCC(O)CN7)cc6[nH]5)cc4)[nH]c3c2)NC1` (stereo not drawn) the CC50 (HeLa) was > 80 µg/mL, the MIC (Candida albicans) was 0.5 µg/mL and the MIC (Candida parapsilosis) was 0.31 µg/mL. For the same molecule, the MIC (Cryptococcus neoformans) was 0.06 µg/mL, the Stability [1] was “Stable” and the MIC (Pichia kudriavzevii) was 12.7 µg/mL. It also gave an MIC (Nakaseomyces glabratus) of 0.16 µg/mL.

With `CC(=O)O.c1cc2cc(-c3ccc4cc(C5=NCCCN5)[nH]c4c3)oc2cc1C1=NCCCN1` the CC50 (HeLa) was 40.5 µg/mL, the MIC (Candida albicans) was 4 µg/mL and the MIC (Candida parapsilosis) was 2 µg/mL. The MIC (Cryptococcus neoformans) was 1 µg/mL, the Stability [1] was “Stable” and the MIC (Pichia kudriavzevii) was 25.4 µg/mL. It also gave an MIC (Nakaseomyces glabratus) of 2.52 µg/mL.

For `N=C(NCCN1CCOCC1)c1ccc2cc(-c3ccc(-c4cc5ccc(C(=N)NCCN6CCOCC6)cc5[nH]4)cc3)[nH]c2c1.O=C(O)C(F)(F)F`, the CC50 (HeLa) was 24.9 µg/mL, the MIC (Candida albicans) was 2.52 µg/mL and the MIC (Candida parapsilosis) was 2 µg/mL. For the same molecule, the MIC (Cryptococcus neoformans) was 2.48 µg/mL, the Stability [1] was “Stable” and the MIC (Pichia kudriavzevii) was 2 µg/mL. The MIC (Nakaseomyces glabratus) was 2 µg/mL.

In the case of `O=C(O)C(F)(F)F.c1cc2cc(-c3ccc(-c4cn5cc(C6=NCCCN6)ccc5n4)cc3)[nH]c2cc1C1=NCCCN1`, the CC50 (HeLa) is reported as 19.7 µg/mL, the MIC (Candida albicans) is reported as 0.63 µg/mL and the MIC (Candida parapsilosis) is reported as 0.25 µg/mL. The MIC (Cryptococcus neoformans) was 3.13 µg/mL, the Stability [1] was “Stable” and the MIC (Pichia kudriavzevii) was 4 µg/mL. For the same molecule, the MIC (Nakaseomyces glabratus) was 0.25 µg/mL.

`CN(C)CCNC(=N)c1ccc2cc(-c3ccc(-c4cc5ccc(C(=N)NCCN(C)C)cc5[nH]4)cc3)[nH]c2c1.O=C(O)C(F)(F)F` gave a CC50 (HeLa) of 5.5 µg/mL, an MIC (Candida albicans) of 1 µg/mL and an MIC (Candida parapsilosis) of 0.5 µg/mL. For the same molecule, the MIC (Cryptococcus neoformans) was 1.97 µg/mL, the Stability [1] was “Stable” and the MIC (Pichia kudriavzevii) was 1 µg/mL. The MIC (Nakaseomyces glabratus) was 0.63 µg/mL.

With `CC(=O)O.c1cn2cc(-c3ccc(-c4ccc5cc(C6=NCCCN6)[nH]c5c4)cc3)nc2cc1C1=NCCCN1` the CC50 (HeLa) was 20.7 µg/mL, the MIC (Candida albicans) was 16 µg/mL and the MIC (Candida parapsilosis) was 8 µg/mL. The MIC (Cryptococcus neoformans) was 1 µg/mL, the Stability [1] was “Stable” and the MIC (Pichia kudriavzevii) was 16 µg/mL. For the same molecule, the MIC (Nakaseomyces glabratus) was 32 µg/mL.

For `CC(=O)O.c1cc2nc(-c3ccc(-c4ccc5cc(C6=NCCCN6)oc5c4)cc3)cn2cc1C1=NCCCN1`, the CC50 (HeLa) was 25.5 µg/mL, the MIC (Candida albicans) was 2 µg/mL and the MIC (Candida parapsilosis) was 2 µg/mL. The MIC (Cryptococcus neoformans) was 2 µg/mL, the Stability [1] was “Stable” and the MIC (Pichia kudriavzevii) was 8 µg/mL. The MIC (Nakaseomyces glabratus) was 0.31 µg/mL.

For `CC1CN=C(c2ccc3cc(-c4ccc(-c5cc6ccc(C7=NCC(C)CN7)cc6[nH]5)cc4)[nH]c3c2)NC1.O=C(O)C(F)(F)F` (stereo not drawn), the CC50 (HeLa) was 5.8 µg/mL, the MIC (Candida albicans) was 0.5 µg/mL and the MIC (Candida parapsilosis) was 0.25 µg/mL. For the same molecule, the MIC (Cryptococcus neoformans) was 0.25 µg/mL, the Stability [1] was “Stable” and the MIC (Pichia kudriavzevii) was 0.5 µg/mL. The MIC (Nakaseomyces glabratus) was 0.13 µg/mL.

In the case of `Cl.OCC1(CO)CN=C(c2ccc3cc(-c4ccc(-c5cc6ccc(C7=NCC(CO)(CO)CN7)cc6[nH]5)cc4)[nH]c3c2)NC1`, the CC50 (HeLa) is reported as 32.4 µg/mL, the MIC (Candida albicans) is reported as 1.26 µg/mL and the MIC (Candida parapsilosis) is reported as 2 µg/mL. The MIC (Cryptococcus neoformans) was 3.13 µg/mL, the Stability [1] was “Stable” and the MIC (Pichia kudriavzevii) was 8 µg/mL. It also gave an MIC (Nakaseomyces glabratus) of 1 µg/mL.

For `FC1CN=C(c2ccc3cc(-c4ccc(-c5cc6ccc(C7=NCC(F)CN7)cc6[nH]5)cc4)[nH]c3c2)NC1.O=C(O)C(F)(F)F` (stereo not drawn), the CC50 (HeLa) was 13.9 µg/mL, the MIC (Candida albicans) was 0.5 µg/mL and the MIC (Candida parapsilosis) was 0.25 µg/mL. For the same molecule, the MIC (Cryptococcus neoformans) was 0.25 µg/mL, the Stability [1] was “Stable” and the MIC (Pichia kudriavzevii) was 0.25 µg/mL. It also gave an MIC (Nakaseomyces glabratus) of 0.13 µg/mL.

Work on `Cl.N=C(N)c1ccc2cc(-c3ccc(-c4cc5ccc(C(=N)N)cc5[nH]4)cc3)[nH]c2c1` yielded a CC50 (HeLa) of 7 µg/mL, an MIC (Candida albicans) of 16 µg/mL and an MIC (Candida parapsilosis) of 2 µg/mL. The MIC (Cryptococcus neoformans) was 3.13 µg/mL, the Stability [1] was “Stable” and the MIC (Pichia kudriavzevii) was 2 µg/mL. It also gave an MIC (Nakaseomyces glabratus) of 4 µg/mL.
